Test [1] deals with T1, High affinity nerve growth factor receptor (Homo sapiens, UniProt P04629). The test can be described thus: Inhibition of human recombinant TrkA at 20 uM using ATP and 5FAM tagged TrkA peptide substrate incubated for 60 mins by microfluidics assay. In outline:
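TrkA enzyme at 2 nM, preincubated with inhibitor 60 min with shaking in HEPES kinase buffer (MgCl2, DTT, Brij-35, Tween 20), then ATP (190 µM running) and 5FAM-labelled TrkA peptide (1.5 µM) added. Run to 10–20% conversion in no-inhibitor wells. Product/substrate peaks separated by microfluidic mobility-shift read. Single point at 20 µM inhibitor, quadruplicate.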
Target sequence in this assay (P04629 33-796 limits assumed): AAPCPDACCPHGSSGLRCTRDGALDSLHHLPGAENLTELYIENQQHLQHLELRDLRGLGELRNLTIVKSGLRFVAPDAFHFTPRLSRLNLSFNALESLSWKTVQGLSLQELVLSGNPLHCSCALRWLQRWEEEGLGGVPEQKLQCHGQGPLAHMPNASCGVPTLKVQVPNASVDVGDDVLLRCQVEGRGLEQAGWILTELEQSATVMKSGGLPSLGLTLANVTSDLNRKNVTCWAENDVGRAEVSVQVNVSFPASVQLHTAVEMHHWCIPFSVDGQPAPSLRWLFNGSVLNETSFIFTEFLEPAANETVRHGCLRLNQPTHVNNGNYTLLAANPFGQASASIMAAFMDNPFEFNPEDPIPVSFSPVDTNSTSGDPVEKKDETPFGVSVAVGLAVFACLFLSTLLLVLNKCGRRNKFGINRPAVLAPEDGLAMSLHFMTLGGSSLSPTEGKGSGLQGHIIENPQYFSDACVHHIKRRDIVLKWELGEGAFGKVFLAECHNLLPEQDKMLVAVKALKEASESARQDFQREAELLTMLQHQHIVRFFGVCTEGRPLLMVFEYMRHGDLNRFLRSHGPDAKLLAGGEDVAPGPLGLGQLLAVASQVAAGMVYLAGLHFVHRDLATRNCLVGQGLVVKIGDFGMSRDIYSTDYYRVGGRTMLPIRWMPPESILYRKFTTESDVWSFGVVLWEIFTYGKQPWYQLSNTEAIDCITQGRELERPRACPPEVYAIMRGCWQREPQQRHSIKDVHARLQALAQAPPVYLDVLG

For test [2], the target named is T1, High affinity nerve growth factor receptor. The test can be described thus: Inhibition of human recombinant TrkA using ATP and 5FAM tagged TrkA peptide substrate incubated for 60 mins by microfluidics assay. Summed up: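 TrkA enzyme at 2 nM, preincubated 60 min with inhibitor in HEPES/MgCl2/DTT kinase buffer. Reaction started with ATP 190 µM and 5FAM-TrkA peptide 1.5 µM (running). Twelve-point half-log series, 0.2 mM–0.632 nM final. Stopped at 10–20% conversion of uninhibited control. Phospho-product separated by microfluidic read. Curves fit to one-phase exponential decay, IC50 from the half-life, duplicate, mean ± SD.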
Target sequence in this assay (P04629 whole entry): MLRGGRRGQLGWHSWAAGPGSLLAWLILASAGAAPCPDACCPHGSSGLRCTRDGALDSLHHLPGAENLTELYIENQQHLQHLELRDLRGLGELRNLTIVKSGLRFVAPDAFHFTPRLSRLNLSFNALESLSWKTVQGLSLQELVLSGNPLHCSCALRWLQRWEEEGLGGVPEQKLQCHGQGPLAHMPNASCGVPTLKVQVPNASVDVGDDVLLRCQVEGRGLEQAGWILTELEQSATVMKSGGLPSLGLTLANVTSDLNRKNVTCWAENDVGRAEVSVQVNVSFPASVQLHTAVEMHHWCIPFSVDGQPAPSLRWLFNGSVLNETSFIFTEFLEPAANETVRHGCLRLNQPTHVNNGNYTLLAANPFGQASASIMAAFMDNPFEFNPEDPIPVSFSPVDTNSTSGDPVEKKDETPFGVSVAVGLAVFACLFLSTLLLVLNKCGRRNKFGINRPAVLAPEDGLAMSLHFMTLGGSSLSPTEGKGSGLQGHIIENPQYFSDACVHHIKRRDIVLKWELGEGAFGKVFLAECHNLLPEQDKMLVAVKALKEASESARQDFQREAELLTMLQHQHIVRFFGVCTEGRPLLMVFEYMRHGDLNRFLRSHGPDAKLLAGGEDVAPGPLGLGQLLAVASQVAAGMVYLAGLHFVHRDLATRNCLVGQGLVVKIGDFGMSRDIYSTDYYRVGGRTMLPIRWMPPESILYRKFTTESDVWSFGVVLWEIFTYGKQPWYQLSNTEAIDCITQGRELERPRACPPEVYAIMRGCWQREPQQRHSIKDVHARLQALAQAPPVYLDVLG

Test [3] concerns the target Vascular endothelial growth factor receptor 2 (Homo sapiens, UniProt P35968). The test can be described thus: Inhibition of KDR (unknown origin) using ATP and 5FAM tagged TrkA peptide substrate incubated for 60 mins by microfluidics assay.
The target of a further test is T2, Ephrin type-B receptor 2 (Homo sapiens, UniProt P29323).
T2 sequence (P29323 whole entry): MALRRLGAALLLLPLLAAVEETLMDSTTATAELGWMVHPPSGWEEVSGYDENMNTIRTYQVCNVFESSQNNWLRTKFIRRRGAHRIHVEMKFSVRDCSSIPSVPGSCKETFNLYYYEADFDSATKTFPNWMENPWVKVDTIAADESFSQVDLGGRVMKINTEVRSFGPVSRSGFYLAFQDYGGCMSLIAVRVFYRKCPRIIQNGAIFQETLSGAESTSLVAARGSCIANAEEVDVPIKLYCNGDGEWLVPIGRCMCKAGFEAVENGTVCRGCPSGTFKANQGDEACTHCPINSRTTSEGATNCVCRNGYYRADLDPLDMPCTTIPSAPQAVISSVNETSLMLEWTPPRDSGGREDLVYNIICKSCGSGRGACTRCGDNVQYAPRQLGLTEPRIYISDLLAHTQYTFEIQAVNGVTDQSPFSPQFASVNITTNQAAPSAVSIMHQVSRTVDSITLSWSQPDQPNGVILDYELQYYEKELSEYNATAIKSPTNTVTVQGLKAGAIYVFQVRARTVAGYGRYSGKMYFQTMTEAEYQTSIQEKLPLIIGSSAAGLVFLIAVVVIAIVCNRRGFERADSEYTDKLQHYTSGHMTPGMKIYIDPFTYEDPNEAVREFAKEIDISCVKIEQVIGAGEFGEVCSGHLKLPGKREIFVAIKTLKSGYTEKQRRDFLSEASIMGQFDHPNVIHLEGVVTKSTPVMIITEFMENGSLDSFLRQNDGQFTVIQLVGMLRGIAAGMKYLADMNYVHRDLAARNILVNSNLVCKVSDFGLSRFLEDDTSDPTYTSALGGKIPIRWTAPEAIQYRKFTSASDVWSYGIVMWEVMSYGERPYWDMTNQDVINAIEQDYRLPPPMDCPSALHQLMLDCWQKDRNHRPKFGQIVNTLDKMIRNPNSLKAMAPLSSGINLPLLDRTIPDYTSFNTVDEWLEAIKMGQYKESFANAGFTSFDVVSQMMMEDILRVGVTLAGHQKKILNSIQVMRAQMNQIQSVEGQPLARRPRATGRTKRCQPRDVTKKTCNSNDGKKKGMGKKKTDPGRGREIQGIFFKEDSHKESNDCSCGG
The test can be described thus: Inhibition of EphB2 (unknown origin) using ATP and 5FAM tagged TrkA peptide substrate incubated for 60 mins by microfluidics assay.

Consider 41 compounds from ChEMBL document CHEMBL3596123, “Identification of pyrazine-based TrkA inhibitors: design, synthesis, evaluation, and computational modeling studies” (Medchemcomm, 2014).

Vascular endothelial growth factor receptor 2, sequence (P35968 whole entry): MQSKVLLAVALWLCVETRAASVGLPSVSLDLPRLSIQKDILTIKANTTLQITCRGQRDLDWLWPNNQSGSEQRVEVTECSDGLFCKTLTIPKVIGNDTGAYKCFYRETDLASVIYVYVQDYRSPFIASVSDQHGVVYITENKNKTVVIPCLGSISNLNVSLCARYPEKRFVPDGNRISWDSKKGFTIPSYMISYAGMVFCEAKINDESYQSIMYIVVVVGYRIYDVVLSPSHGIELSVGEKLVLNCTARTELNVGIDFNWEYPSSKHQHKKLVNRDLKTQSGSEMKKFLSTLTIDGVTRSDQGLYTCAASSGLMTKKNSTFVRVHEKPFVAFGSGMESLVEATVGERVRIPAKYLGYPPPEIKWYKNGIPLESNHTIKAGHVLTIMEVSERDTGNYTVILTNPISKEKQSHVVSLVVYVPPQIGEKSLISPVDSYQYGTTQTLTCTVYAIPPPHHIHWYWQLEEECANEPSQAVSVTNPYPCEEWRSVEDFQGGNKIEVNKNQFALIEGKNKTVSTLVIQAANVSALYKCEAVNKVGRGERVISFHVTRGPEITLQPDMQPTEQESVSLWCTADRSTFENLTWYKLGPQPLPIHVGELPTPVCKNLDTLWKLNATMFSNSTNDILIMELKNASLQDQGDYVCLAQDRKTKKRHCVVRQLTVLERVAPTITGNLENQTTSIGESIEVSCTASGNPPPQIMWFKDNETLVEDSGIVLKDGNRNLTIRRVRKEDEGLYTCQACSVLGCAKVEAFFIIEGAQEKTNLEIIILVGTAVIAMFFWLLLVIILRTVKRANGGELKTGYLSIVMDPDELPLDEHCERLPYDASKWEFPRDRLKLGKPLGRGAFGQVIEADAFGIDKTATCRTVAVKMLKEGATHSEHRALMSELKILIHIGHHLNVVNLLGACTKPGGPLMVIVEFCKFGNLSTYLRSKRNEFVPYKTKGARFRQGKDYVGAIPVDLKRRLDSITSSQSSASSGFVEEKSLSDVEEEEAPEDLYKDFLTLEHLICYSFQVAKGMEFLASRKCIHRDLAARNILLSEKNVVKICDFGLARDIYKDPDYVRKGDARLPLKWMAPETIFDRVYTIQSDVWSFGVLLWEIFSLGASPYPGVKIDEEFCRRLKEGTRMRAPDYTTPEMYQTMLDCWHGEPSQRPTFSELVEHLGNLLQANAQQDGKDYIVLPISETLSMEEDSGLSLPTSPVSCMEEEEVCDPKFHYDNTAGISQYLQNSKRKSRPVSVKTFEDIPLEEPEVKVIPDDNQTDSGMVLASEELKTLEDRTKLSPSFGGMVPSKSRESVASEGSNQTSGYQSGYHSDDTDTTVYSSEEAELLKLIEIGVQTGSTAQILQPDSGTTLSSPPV

Usually inhibition stands for the drop in the measured response relative to a control, in per cent. In the case of `CC(C)c1ccc(NC(=O)Nc2cccc(Oc3cncc(-c4cncnc4)n3)c2)cc1`, in test [1], the inhibition was found to be 28.2%. The IC50 is the midpoint of a concentration-inhibition curve. Take `CC(C)(C)c1cc(NC(=O)Nc2cccc(Oc3cncc(-c4ccsc4)n3)c2)no1`: the inhibition in test [1] was found to be 100%. Also, the IC50 in test [2] is 39 nM; in test [3], over 2000 nM; against Ephrin type-B receptor 2 it was over 2000 nM. On to `COc1ccc(-c2cncc(Oc3cccc(NC(=O)Nc4ccc(C(C)(C)C)cc4)c3)n2)cc1`, for which the inhibition in test [1] was found to be 33.8%. Still for that read-out and setting: the figure for `Cn1cc(-c2cncc(Oc3cccc(NC(=O)Nc4ccc(C(C)(C)C)cc4)c3)n2)cn1` is 86.9%; for `Cn1nc(C(C)(C)C)cc1NC(=O)Nc1cccc(Oc2cncc(-c3ccsc3)n2)c1` it is 26.8%; for `COc1ccc(-c2cncc(Oc3cccc(NC(=O)Nc4cc(C(C)(C)C)nn4C)c3)n2)cc1` it is 15.5%. For `CC(C)(C)c1cccc(NC(=O)Nc2cccc(Oc3cncc(Cl)n3)c2)c1`, in test [2], the half-maximal inhibitory concentration (IC50) was over 100000 nM. As to `Nc1ccc(-c2cncc(-c3ccsc3)n2)cc1`, the inhibition in test [1] was found to be 17%. For `COc1ccc(-c2cncc(Oc3cccc(NC(=O)Nc4cc(C(C)(C)C)on4)c3)n2)cc1`, in test [1], the inhibition was 98.6%. In addition, the IC50 in test [2] is 47 nM; in test [3], over 2000 nM; at Ephrin type-B receptor 2 it was over 2000 nM. Regarding `COc1ccc(-c2cncc(Oc3cccc(NC(=O)Nc4ccc(C(C)C)cc4)c3)n2)cc1`, the inhibition in test [1] was determined as 98%. In addition, in test [2], the IC50 turned out to be 380 nM.

As to `Cn1nc(C(C)(C)C)cc1NC(=O)Nc1cccc(Oc2cncc(-c3ccc(F)cc3)n2)c1`, in test [1], the inhibition stood at 26.9%. On to `COc1ccc(-c2cncc(Oc3cccc(NC(=O)Nc4cccc(C(F)(F)F)c4)c3)n2)cc1`, for which the inhibition in test [1] came to 95.5%. Further, the IC50 in test [2] was 1600 nM.

Regarding `O=C(Nc1cccc(Oc2cncc(-c3ccsc3)n2)c1)Nc1cccc(C(F)(F)F)c1`, the inhibition in test [1] was 96.2%. Also, the IC50 in test [2] came out at 1100 nM. With `CS(=O)(=O)c1ccc(-c2cncc(Oc3cccc(NC(=O)Nc4cccc(C(F)(F)F)c4)c3)n2)cc1`, the inhibition in test [1] stood at 90.8%. Moreover, the IC50 in test [2] turned out to be 1700 nM. In the case of `Nc1ccc(-c2cncc(-c3cncnc3)n2)cc1`, the inhibition in test [1] turned out to be 77%. Take `Cn1nc(C(C)(C)C)cc1NC(=O)Nc1cccc(Oc2cncc(-c3ccc(S(C)(=O)=O)cc3)n2)c1`: the inhibition in test [1] was determined as 94%. Also, the concentration for half-maximal inhibition (IC50) in test [2] came to 490 nM. As for `CC(C)c1ccc(NC(=O)Nc2cccc(Oc3cncc(-c4ccc(F)cc4)n3)c2)cc1`, in test [1], the inhibition was 56.9%. With `O=C(Nc1cccc(Oc2cncc(Cl)n2)c1)Nc1cccc(C(F)(F)F)c1`, the IC50 in test [2] turned out to be 3500 nM. With `Cn1cc(-c2cncc(Oc3cccc(NC(=O)Nc4cc(C(C)(C)C)on4)c3)n2)cn1`, the inhibition in test [1] turned out to be 101%. The IC50 in test [2] worked out at 24 nM. Take `CC(C)c1ccc(NC(=O)Nc2cccc(Oc3cncc(-c4cnn(C)c4)n3)c2)cc1`: the inhibition in test [1] is 56.3%. With `CC(C)(C)c1cc(NC(=O)Nc2cccc(Oc3cncc(-c4ccc(F)cc4)n3)c2)no1`, the inhibition in test [1] was found to be 100%. Also, the IC50 is 22 nM in test [2], over 2000 nM in test [3] and over 2000 nM against Ephrin type-B receptor 2.

On to `Cn1cc(-c2cncc(Oc3cccc(NC(=O)Nc4cccc(C(F)(F)F)c4)c3)n2)cn1`, for which, in test [1], the inhibition was found to be 92%. Besides, in test [2], the IC50 is 530 nM.

Consider `CC(C)(C)c1cc(NC(=O)Nc2cccc(Oc3cncc(Cl)n3)c2)no1`, for which the 50% inhibitory concentration (IC50) in test [2] was over 100000 nM. As to `CC(C)(C)c1cc(NC(=O)Nc2cccc(Oc3cncc(-c4ccsc4)n3)c2)on1`, the inhibition in test [1] came out at 69%. As for `CC(C)(C)c1ccc(NC(=O)Nc2cccc(Oc3cncc(-c4ccc(S(C)(=O)=O)cc4)n3)c2)cc1`, in test [1], the inhibition is 46.7%. On the same count and under the same terms, the result for `CC(C)(C)c1cc(NC(=O)Nc2cccc(Oc3cncc(-c4cncnc4)n3)c2)on1` reads 79.4%; that for `Cn1cc(-c2cncc(-c3ccc(N)cc3)n2)cn1`, 46%. `CC(C)c1ccc(NC(=O)Nc2cccc(Oc3cncc(-c4ccc(S(C)(=O)=O)cc4)n3)c2)cc1`: in test [1], the inhibition is 96.9%. Also, in test [2], the half-inhibitory concentration (IC50) was found to be 420 nM. Regarding `CC(C)(C)c1cc(NC(=O)Nc2cccc(Oc3cncc(-c4ccc(F)cc4)n3)c2)on1`, the inhibition in test [1] came out at 47.2%. With `O=C(Nc1cccc(Oc2cncc(-c3ccc(F)cc3)n2)c1)Nc1cccc(C(F)(F)F)c1`, the inhibition in test [1] is 27.1%.

For `Cn1cc(-c2cncc(Oc3cccc(NC(=O)Nc4cc(C(C)(C)C)no4)c3)n2)cn1`, the inhibition in test [1] amounted to 48.8%. For `CC(C)(C)c1cc(NC(=O)Nc2cccc(Oc3cncc(-c4ccc(S(C)(=O)=O)cc4)n3)c2)no1`, the inhibition in test [1] came out at 96.5%. The IC50 is 92 nM in test [2] and over 2000 nM on Ephrin type-B receptor 2.

Turning to `CC(C)(C)c1ccc(NC(=O)Nc2cccc(Oc3cncc(-c4cncnc4)n3)c2)cc1`, the inhibition in test [1] was determined as 49.6%.

Regarding `Cn1cc(-c2cncc(Oc3cccc(NC(=O)Nc4cc(C(C)(C)C)nn4C)c3)n2)cn1`, the inhibition in test [1] stood at 61.1%. For `CC(C)c1ccc(NC(=O)Nc2cccc(Oc3cncc(-c4ccsc4)n3)c2)cc1`, in test [1], the inhibition was 99.2%. Further, the IC50 in test [2] turned out to be 870 nM. On to `COc1ccc(-c2cncc(Oc3cccc(NC(=O)Nc4cc(C(C)(C)C)no4)c3)n2)cc1`, for which the inhibition in test [1] came out at 37.2%. The same measure, in the same setting: the result for `Nc1ccc(-c2cncc(Cl)n2)cc1` reads 47%; that for `CC(C)(C)c1ccc(NC(=O)Nc2cccc(Oc3cncc(-c4ccsc4)n3)c2)cc1`, 27.7%. The same measure, in the same setting: the figure for `CC(C)(C)c1ccc(NC(=O)Nc2cccc(Oc3cncc(-c4ccc(F)cc4)n3)c2)cc1` is 32.2%. Still for that read-out and setting: the result for `O=C(Nc1cccc(Oc2cncc(-c3cncnc3)n2)c1)Nc1cccc(C(F)(F)F)c1` reads 69.3%. Take `Cn1cc(-c2cncc(-c3ccc(NC(=O)Nc4cc(C(C)(C)C)nn4C)cc3)n2)cn1`: the inhibition in test [1] was determined as 99.7%. Moreover, in test [2], the half-maximal inhibitory concentration (IC50) came out at 12 nM.
